In the library only some 3.8% were active in any assay of this set; here they are far more common.
CHO parental Ca: ATP-evoked calcium signal inhibitors, parental CHO, primary screen, counter-screen for OX1R antagonist project, cell-based, fluorescence, Fluo-8 calcium dye | parental CHO-K1, ATP-induced calcium, Fluo-8 fluorescence | inhibition, % at 5.6 µM | 330,000 compounds, 0.63% hits;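 active means inhibition above that plate's mean sample inhibition plus 3 SD, cut at about 26% in these data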;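 further: 0% = ATP-challenged DMSO wells and 100% = DMSO wells without ATP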
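material = parental CHO cells | also added = ATP as calcium-mobilizing challenge | dosing = single point at 5.6 µM | detection = intracellular calcium via Fluo-8 no-wash fluorescent dye | read-out = % inhibition | benchmarks = low control ATP plus DMSO, high control DMSO only | repeats = one well per compound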
MPTP inh: mitochondrial permeability transition pore inhibitors, primary screen, biochemical, isolated mouse mitochondria, absorbance; Ca2+ swelling absorbance, 30 min; inhibition, % at 10 µM; 360,000 compounds, 1.4% hits; AID 602449, 2012;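 active means inhibition of 50% or more, scaled per plate between neutral and stimulator controls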;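 further: 0% = DMSO wells given calcium and 100% = 1 mM EGTA wells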
OX1R antag-1: antagonists of human orexin 1 receptor (OX1R); OX1R-expressing cells, FRET antagonist read-out; inhibition, % at 6.6 µM; 330,000 compounds, 1.8% hits; in the data active means inhibition mostly above about 38%, no sharp cut-off; inactive means mostly below about 40%;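 further: 0% = agonist challenge alone and 100% = reference antagonist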
OX1R antag-2: OX1R (HCRTR1) antagonists, primary screen, fluorescence, CHO/OX1R cells, Fluo-8 calcium, orexin A; Fluo-8 calcium fluorescence; inhibition, % at 5 µM; 330,000 compounds, 0.43% hits; AID 434989, 2010;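 active means inhibition above its plate's threshold, mean inhibition of all tested compounds on the plate plus 3 SD, cut at about 37% in these data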;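 further: 0% = orexin A challenge wells and 100% = SB-334867-A antagonist wells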
GPR7 antag: GPR7 receptor antagonists, primary screen, cell-based, fluorescence, single concentration; Neuropeptides B/W receptor type 1 (Homo sapiens), P48145; GPR7-expressing cells, fluorescence antagonist assay; inhibition, % at 4.4 µM; 290,000 compounds, 1.1% hits; in the data active means inhibition above about 16%, passing the limit was not always enough;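 further: cells stimulated with the agonist NPW; 0% = agonist with vehicle and 100% = vehicle without agonist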
Target sequence (P48145 whole entry, looked up): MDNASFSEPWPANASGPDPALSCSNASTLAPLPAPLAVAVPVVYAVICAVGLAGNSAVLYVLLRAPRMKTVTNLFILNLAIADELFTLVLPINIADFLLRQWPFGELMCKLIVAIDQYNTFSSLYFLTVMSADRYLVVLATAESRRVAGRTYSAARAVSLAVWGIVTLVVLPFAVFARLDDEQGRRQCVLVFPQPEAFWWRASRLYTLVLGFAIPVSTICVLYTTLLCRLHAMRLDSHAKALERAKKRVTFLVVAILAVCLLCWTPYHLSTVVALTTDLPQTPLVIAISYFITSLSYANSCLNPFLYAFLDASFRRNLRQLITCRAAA
OX1R HTRF confirm: OX1R (HCRTR1) antagonists, confirmation, cell-based, HTRF; shares compounds with OX1R antag-1; OX1R-expressing cells, HTRF antagonist assay; inhibition, % at 6.6 µM; 1,800 compounds, 49% hits; AID 492964, 2010; in the data active means inhibition above about 55%;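 further: CHO cells expressing OX1R stimulated with orexin A at about EC80; 0% = agonist challenge alone and 100% = reference antagonist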
CHO-K1 HTRF: signal inhibition in parental CHO-K1 cells, counter-screen for OX1R antagonist project, cell-based, HTRF; HTRF counterscreen; inhibition, % at 6.6 µM; shares compounds with OX1R antag-1; 1,800 compounds, 48% hits; in the data active means inhibition above about 17%;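 further: 0% = agonist challenge with vehicle and 100% = vehicle alone without agonist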
* marks the source's active call; other numbers are inactive results; / = no result shown; + = active, no number; ! = not active in a repeat.

SMILES	CHO parental Ca	MPTP inh	OX1R antag-1	OX1R antag-2	GPR7 antag	OX1R HTRF confirm	CHO-K1 HTRF
N#CC(=C=[N-])c1nc2ccccc2nc1-[n+]1ccccc1	-1.4	1.2	98.0*	7.1	-3.9	63.6*!	79.3*
COc1ccc(NC(=O)CCNS(=O)(=O)c2cccc3nsnc23)cc1OC	-1.1	0.2	84.2*	-4.4	-7.2	30.0	24.7*
CC(C)(C)c1ccc2c(c1)C(=O)c1ccccc1C2=O	-9.6	4.6	18.6	-11.9	-5.5	/	/
NC(=O)C1CCN(C(=O)c2ccc3c(c2)S(=O)(=O)c2ccccc2C3=O)CC1	-6.0	0.4	88.0*	-9.5	-14.0	59.8*	69.9*
O=C(Nc1ccc2ccccc2c1)c1cnccn1	-13.4	-0.6	2.3	13.7	-11.3	/	/
CCC(=O)N=c1ccn(C2=Nc3ccccc3NC2=C(C#N)C#N)cc1	-4.0	0.4	101.5*	-11.8	-9.2	48.9	36.3*
Cc1ccc(C)c(N(CC(=O)NC(C)(C)C)C(=O)CNC(=O)c2cccs2)c1	-15.1	0.1	115.1*	-26.2	-3.0	14.2	2.9
O=C1c2cccc3cccc(c23)C(=O)N1c1ccc2ncccc2c1	1.0	-5.7	49.0	-2.4	-4.6	/	/
CC(C)Cn1[nH]c2c3c(ccc2c1=O)C(=O)c1ccccc1C3=O	-24.8	-1.8	135.2*	-22.8	-0.9	36.6	33.3*
O=C1C(Cl)=C(NCCCO)C(=O)c2ccccc21	-1.3	1.3	+	2.2	2.3	67.4*	104.1*
CC(=O)Nc1ccc(C(=O)NNC(=O)c2cc([N+](=O)[O-])cc([N+](=O)[O-])c2)cc1	-11.2	1.7	80.3*	-3.0	-5.4	49.2	73.5*
O=Nc1c(O)n(Cc2ccccc2)c2ccccc12	6.5	1.1	6.5	-5.4	-14.4	/	/
CCn1c2ccccc2c2cc(NC(=O)c3cc(C)on3)ccc21	-1.6	7.7	87.9*	16.2	-5.4	64.1*	7.3
CCOC(=O)C1=C(C)NC(=S)N(C=O)C1c1ccccc1 (configuration not stated)	-10.5	-1.1	7.4	-0.8	-3.7	/	/
COc1ccc(C(=O)Nc2nc(-c3cccs3)cs2)cc1	-14.8	0.2	89.9*	-6.6	-1.4	64.6*	20.0*
O=C(Oc1ccc(Br)cc1C(=S)N1CCCCC1)c1cc([N+](=O)[O-])cc([N+](=O)[O-])c1	-6.2	-0.4	130.2*	-18.5	1.9	73.3*	69.7*
COC(=O)c1ccc(C)c(NC(=S)NCc2ccc(Cl)cc2)c1	-3.2	26.3	4.9	-5.8	7.2	/	/
CCOCC(=O)N1CCN(c2ccc(F)cc2)CC1	-5.8	-1.4	-0.8	-17.0	-13.5	/	/
CCOC(=O)C1=C(CN2CCN(C(=O)c3ccco3)CC2)NC(=O)NC1c1ccc(C)cc1 (configuration not stated)	-28.3	-1.2	16.5	-12.6	-14.5	/	/
CN(Cc1ccc(Cl)cc1)C(=O)CNC(=O)C12CC3CC(CC(C3)C1)C2	-16.0	-1.5	10.2	-27.9	/	/	/
Nc1ccc2oc(-c3cccc4ccccc34)nc2c1	-5.3	1.5	82.2*	-3.7	29.3	67.7*	0.8
CCn1c(/C=C/c2cc[n+](C)cc2)nc2ccccc21	-2.8	0.8	78.4*	11.1	-11.9	48.5	58.8*
Cc1ccc(C(=O)NCCC(=O)Nc2ccccc2C)cc1	-6.5	-0.3	1.1	-12.8	8.6	/	/
Cc1cc(NCc2ccccn2)nc2ccccc12	-6.6	-0.4	2.9	-32.8	0.5	/	/
COc1cccc(NC(=O)COc2ccc(Br)c(C)c2)c1	-3.7	-0.6	6.7	-0.6	-4.2	/	/
SMILES	CHO parental Ca	MPTP inh	OX1R antag-1	OX1R antag-2	GPR7 antag	OX1R HTRF confirm	CHO-K1 HTRF
COC(=O)c1sccc1NC(=O)Nc1cccc(C(C)=O)c1	1.6	-1.2	82.0*	13.2	-14.7	67.4*	8.3
COc1cccc2c1OC1(N3CCOCC3)CCCCC1C2C[N+](=O)[O-] (configuration not stated)	/	-0.7	/	/	/	/	/
CC/C(C)=N/NC(=O)c1[nH]c2ccc(C)cc2c1-c1ccccc1	-20.9	-2.4	92.9*	-26.6	-1.2	15.7	0.1
Nc1ccccc1C(=O)N1CCCC1	-6.1	-0.6	9.1	1.1	-12.8	/	/
NC(=O)C1(N2CCCCC2)CCN(C(=S)Nc2ccc(S(N)(=O)=O)cc2)CC1	-2.0	0.9	10.5	0.9	-6.4	/	/
COc1ccc2cc(S(=O)(=O)N3CCCC3)ccc2c1	-27.9	-1.1	13.4	-29.4	-7.1	/	/
CCN(CC)S(=O)(=O)c1ccc(C(=O)Nc2cc(C)cc(C)c2)cc1	-1.5	1.2	20.2	-10.1	-22.1	/	/
CCOCC(=O)N1CCN(c2ccc([N+](=O)[O-])cc2)CC1	11.9	0.3	82.6*	-21.2	10.0	32.9	29.1*
O=C(N/C(=C\c1ccco1)C(=O)N1CCCC(CO)C1)c1ccccc1 (configuration not stated)	5.0	0.0	15.9	-9.6	-12.5	/	/
O=C(c1cc([N+](=O)[O-])cc([N+](=O)[O-])c1)N1CCOCC1	2.8	0.3	110.9*	-1.9	-5.0	51.1	78.0*
CCOC(=O)/C(C#N)=C1/C=Nc2ccccc2N1	-4.2	1.8	28.1	4.5	13.3	/	/
CC(C)CC(c1nnnn1CCc1ccccc1)N1CCN(C(=O)c2ccco2)CC1 (configuration not stated)	-5.8	-0.6	11.8	-22.9	4.4	/	/
COc1cc(C(=O)C(=O)N2CCN(c3ccccc3)CC2)cc(OC)c1OC	/	0.6	/	/	/	/	/
CCOC(=O)C1CCN(C(=O)c2cc3cc4ccc(OC)cc4nc3o2)CC1	-21.9	-0.9	12.8	-17.7	0.5	/	/
CC(C)(C)c1ccc(S(=O)(=O)O/N=C2/CCCCC2c2ccc([N+](=O)[O-])cc2[N+](=O)[O-])cc1 (configuration not stated)	8.2	1.9	115.0*	-15.3	-3.4	40.8	46.8*
COc1ccc(-c2cc(C(F)(F)F)n3ncc(C(=O)O)c3n2)cc1OC	-2.7	2.8	81.5*	14.2	-0.5	32.2	54.5*
O=C(NCc1cccs1)Nc1ccc(Cl)cc1	12.3	3.1	28.1	2.2	-5.1	/	/

Bioassay records: PubChem BioAssay, several laboratories
